Active and inactive are the calls of the source. No cut-off for these calls is given here.
What was measured:
Mus musculus [1] = assay: Anticonvulsant activity in ip dosed CF1 albino mouse assessed as inhibition of subcutaneous pentylenetetrazole-induced electrical stimulus after 4 hrs; type: functional
In short: (§1)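 Male CF-1 mice injected intraperitoneally at 30, 100 and 300 mg/kg, suspended in 0.5% methylcellulose/water. MES or subcutaneous pentylenetetrazole challenge at 0.5 and 4 h; selected compounds also at 1 or 2 h.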

Mus musculus [2] = assay: Anticonvulsant activity in ip dosed CF1 albino mouse assessed as inhibition of subcutaneous pentylenetetrazole-induced electrical stimulus after 0.5 hr; type: functional; in short: as §1
Rattus norvegicus [3] = assay: Anticonvulsant activity in Sprague-Dawley rat assessed as protection against seizure at 50 mg/kg, po after 4 hrs by subcutaneous pentylenetetrazole test; type: functional
In short: (§2)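 Male Sprague–Dawley rats dosed orally at 50 mg/kg as a 0.5% methylcellulose/water suspension, four animals per time point. Convulsant given subcutaneously at 0.25, 0.5, 1, 2 and 4 h after dosing; rotorod motor impairment assessed in parallel. Read-out: number of rats of four protected.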

Mus musculus [4] = assay: Anticonvulsant activity in ip dosed CF1 albino mouse assessed as inhibition of maximal electroshock-induced electrical stimulus at 300 mg/kg after 0.5 hr; type: functional, organism-based; set-up: dose 300 mg/kg; in short: as §1
Mus musculus [5] = assay: Neurotoxicity in ip dosed CF1 albino mouse at 300 mg/kg after 4 hrs by rotarod test; type: toxicity, organism-based; set-up: dose 300 mg/kg, route intraperitoneal; settings: in vivo
In short: (§3)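 CF-1 mice given 30, 100 or 300 mg/kg ip in 0.5% methylcellulose/water, examined at 0.5 and 4 h. Rotorod test: neurotoxicity is the inability to keep equilibrium on the rod for a given time. Value is the minimum dose giving motor impairment; a dash means none at 300 mg/kg.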

Mus musculus [6] = assay: Anticonvulsant activity in ip dosed CF1 albino mouse assessed as inhibition of maximal electroshock-induced electrical stimulus at 300 mg/kg after 4 hrs; type: functional, organism-based; set-up: dose 300 mg/kg; in short: as §1
Mus musculus [7] = assay: Neurotoxicity in ip dosed CF1 albino mouse at 300 mg/kg after 0.5 hr by rotarod test; type: toxicity, organism-based; set-up: dose 300 mg/kg, route intraperitoneal; settings: in vivo; in short: as §3
Rattus norvegicus [8] = assay: Anticonvulsant activity in Sprague-Dawley rat assessed as protection against seizure rat at 50 mg/kg, po after 0.25 hr by subcutaneous pentylenetetrazole test; type: functional; in short: as §2
Rattus norvegicus [9] = assay: Anticonvulsant activity in Sprague-Dawley rat assessed as protection against seizure at 30 mg/kg, po after 0.5 hr by maximal electroshock test; type: functional
In short: (§4)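 Male Sprague–Dawley rats; compound suspended in 0.5% methylcellulose/water and given orally at a fixed 30 mg/kg, four rats per time point. MES test run at 0.25, 0.5, 1, 2 and 4 h after dosing, with motor impairment checked in parallel. Read-out: number of rats of four protected.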

[10] = Lipophilicity, log kw of compound by RP-HPLC; type: physicochemical
In short: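 RP-HPLC on a C18 end-capped column at room temperature, with UV detection at 214 nm and uracil as the unretained marker. Capacity factor k = (tr − t0)/t0, from the mean of three measurement sets. log k extrapolated to 100% water (log k = log kw − Sφ) to give log kw.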

Rattus norvegicus [11] = assay: Anticonvulsant activity in Sprague-Dawley rat assessed as protection against seizure at 30 mg/kg, po after 4 hrs by maximal electroshock test; type: functional; in short: as §4
Mus musculus [12] = assay: Anticonvulsant activity in ip dosed CF1 albino mouse assessed as inhibition of maximal electroshock-induced electrical stimulus after 4 hrs; type: functional; in short: as §1
Rattus norvegicus [13] = assay: Anticonvulsant activity in Sprague-Dawley rat assessed as protection against seizure at 50 mg/kg, po after 0.5 hr by subcutaneous pentylenetetrazole test; type: functional; in short: as §2
Mus musculus [14] = assay: Neurotoxicity in ip dosed CF1 albino mouse after 0.5 hr by rotarod test; type: toxicity, organism-based; settings: in vivo; in short: as §3
Rattus norvegicus [15] = assay: Anticonvulsant activity in Sprague-Dawley rat assessed as protection against seizure at 30 mg/kg, po after 2 hrs by maximal electroshock test; type: functional; in short: as §4
Rattus norvegicus [16] = assay: Anticonvulsant activity in Sprague-Dawley rat assessed as protection against seizure at 30 mg/kg, po after 1 hr by maximal electroshock test; type: functional; in short: as §4
Mus musculus [17] = assay: Anticonvulsant activity in ip dosed CF1 albino mouse assessed as inhibition of maximal electroshock-induced electrical stimulus after 0.5 hr; type: functional; in short: as §1
Rattus norvegicus [18] = assay: Anticonvulsant activity in Sprague-Dawley rat assessed as protection against seizure at 50 mg/kg, po after 2 hrs by subcutaneous pentylenetetrazole test; type: functional, organism-based; set-up: dose 50 mg/kg; in short: as §2
Mus musculus [19] = assay: Anticonvulsant activity in ip dosed CF1 albino mouse assessed as inhibition of subcutaneous pentylenetetrazole-induced electrical stimulus at 300 mg/kg after 4 hrs; type: functional, organism-based; set-up: dose 300 mg/kg; in short: as §1
Rattus norvegicus [20] = assay: Anticonvulsant activity in Sprague-Dawley rat assessed as protection against seizure at 50 mg/kg, po after 1 hr by subcutaneous pentylenetetrazole test; type: functional, organism-based; set-up: dose 50 mg/kg; in short: as §2
Rattus norvegicus [21] = assay: Neurotoxicity in po dosed Sprague-Dawley rat at 50 mg/kg by rotarod test; type: toxicity, organism-based; set-up: dose 50 mg/kg, route oral; settings: in vivo; in short: as §2
Mus musculus [22] = assay: Neurotoxicity in ip dosed CF1 albino mouse after 4 hrs by rotarod test; type: toxicity, organism-based; settings: in vivo; in short: as §3
Rattus norvegicus [23] = assay: Anticonvulsant activity in Sprague-Dawley rat assessed as protection against seizure at 30 mg/kg, po after 0.25 hr by maximal electroshock test; type: functional; in short: as §4
Mus musculus [24] = assay: Anticonvulsant activity in ip dosed CF1 albino mouse assessed as inhibition of maximal electroshock-induced electrical stimulus after 1 hr; type: functional; in short: as §1
Mus musculus [25] = assay: Anticonvulsant activity in ip dosed CF1 albino mouse assessed as inhibition of subcutaneous pentylenetetrazole-induced electrical stimulus at 300 mg/kg after 0.5 hr; type: functional, organism-based; set-up: dose 300 mg/kg; in short: as §1

Row | Structure (SMILES) | Activity (Mus musculus [1]) | Activity (Mus musculus [2]) | Activity (Rattus norvegicus [3]) | Activity (Mus musculus [5]) | Activity (Mus musculus [6]) | Activity (Rattus norvegicus [8]) | Activity (Rattus norvegicus [9]) | log K [10] | Activity (Rattus norvegicus [11]) | Activity (Mus musculus [12]) | Activity (Rattus norvegicus [13]) | Activity (Mus musculus [14]) | Activity (Rattus norvegicus [15]) | Activity (Rattus norvegicus [16]) | Activity (Mus musculus [17]) | Activity (Mus musculus [19]) | Activity (Rattus norvegicus [23]) | also measured
1 | CCC1(C)CC(=O)NC1=O (stereo not drawn) [ETHOSUXIMIDE] | 300 mg/kg | 100 mg/kg | inactive | Not Active | inactive | inactive |  |  |  |  |  |  |  |  |  |  |  | Activity (Mus musculus [4]): inactive; Activity (Mus musculus [7]): Not Active
2 | CC1(C)CC(=O)N(Nc2ccc(Cl)cc2Cl)C1=O |  | 100 mg/kg |  |  |  |  | inactive | 2.179 | inactive | 100 mg/kg | inactive | 100 mg/kg |  |  |  |  |  | 
3 | CCC1(C)CC(=O)N(Nc2cccc(Cl)c2)C1=O (stereo not drawn) |  |  |  |  |  |  |  | 2.183 | inactive |  | inactive | 300 mg/kg | inactive | inactive | 300 mg/kg |  |  | 
4 | CCCCC1(C)CC(=O)N(Nc2ccc(Br)cc2)C1=O (stereo not drawn) |  | 300 mg/kg | inactive | Not Active | inactive | inactive |  | 2.539 |  |  | 25% | 300 mg/kg |  |  |  | inactive |  | Activity (Rattus norvegicus [18]): inactive; Activity (Rattus norvegicus [20]): inactive; Activity (Mus musculus [4]): inactive; Activity (Rattus norvegicus [21]): Non-toxic
5 | CCCC1(C)CC(=O)N(Nc2ccc(Cl)cc2Cl)C1=O (stereo not drawn) |  | 100 mg/kg | 25% | Not Active | inactive | 25% |  | 2.647 |  |  | 50% |  |  |  |  | inactive |  | Activity (Rattus norvegicus [18]): inactive; Activity (Rattus norvegicus [20]): Active; Activity (Mus musculus [4]): inactive; Activity (Mus musculus [7]): Not Active; Activity (Rattus norvegicus [21]): Non-toxic
6 | CCC1(C)CC(=O)N(Nc2ccc(Cl)cc2Cl)C1=O (stereo not drawn) | 300 mg/kg | 100 mg/kg |  |  |  |  | 25% | 2.334 | inactive | 300 mg/kg |  | 30 mg/kg | 25% | inactive | 300 mg/kg |  | inactive | Activity (Mus musculus [22]): 300 mg/kg; Activity (Mus musculus [24]): 100 mg/kg
7 | O=C1C2CCCCC2C(=O)N1Nc1ccccc1 (stereo not drawn) |  | 300 mg/kg | inactive | Not Active | inactive | 25% | 25% | 1.937 | inactive |  | inactive |  | inactive | inactive | 300 mg/kg | inactive | inactive | Activity (Rattus norvegicus [18]): inactive; Activity (Rattus norvegicus [20]): inactive; Activity (Mus musculus [7]): Not Active; Activity (Rattus norvegicus [21]): Non-toxic
8 | CCC1(C)CC(=O)N(Nc2ccc(Cl)cc2)C1=O (stereo not drawn) |  | 300 mg/kg |  |  | inactive |  |  | 2.201 | 25% |  |  | 100 mg/kg |  | 25% | 100 mg/kg | inactive | inactive | Activity (Mus musculus [22]): 300 mg/kg
9 | CCC1(C)CC(=O)N(Nc2ccc(Br)cc2)C1=O (stereo not drawn) | 100 mg/kg | 300 mg/kg |  | Not Active | inactive |  | 50% | 2.024 | 25% |  |  | 300 mg/kg | 50% | 50% | 300 mg/kg |  | 75% | 
10 | CC1(C)CC(=O)N(Nc2ccc(Br)cc2)C1=O |  |  |  | Not Active |  |  | 25% | 1.864 | 50% | 300 mg/kg |  | 300 mg/kg | 50% | 25% | 300 mg/kg | inactive |  | Activity (Mus musculus [24]): 100 mg/kg; Activity (Mus musculus [25]): inactive
11 | CCC1(CC)CC(=O)N(Nc2ccc(Cl)cc2Cl)C1=O |  | 100 mg/kg |  | Not Active |  |  |  | 2.552 |  | 300 mg/kg |  | 100 mg/kg |  |  | 300 mg/kg | inactive |  | Activity (Mus musculus [24]): 100 mg/kg
12 | CC1(C)CC(=O)N(Nc2ccc(Cl)cc2)C1=O | 300 mg/kg | 100 mg/kg |  |  |  |  |  | 2.08 |  | 300 mg/kg |  | 300 mg/kg |  |  | 100 mg/kg |  |  | Activity (Mus musculus [22]): 300 mg/kg
